Tests used:
[1] = organism: Rattus norvegicus; assay: Compound was evaluated for its activity at membrane-bound receptor (M+L+P fraction) from rat frontal cortex; type: functional, organism-based; settings: for IC50: Rattus norvegicus, Frontal cortex
[2] = organism: Rattus norvegicus; assay: Compound was evaluated for its activity at solubilized receptor (CHAPS/salt-solubilized preparation) from rat frontal cortex; type: functional, organism-based; settings: for IC50: Rattus norvegicus, Frontal cortex
[3] = Binding affinity for membrane-bound 5-HT-S2 receptor; design: species or system Rattus norvegicus
In short: (§1)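 Rat frontal cortex (M+L+P) fraction, diluted 1:100 w/v, in 50 mM Tris-HCl pH 7.7. Incubated 15 min at 37 °C with 1 nM [3H]-7-aminoketanserin (final) and unlabeled drug. Stopped by rapid GF/B filtration with two ice-cold buffer rinses, then scintillation counting. IC50 from two experiments in triplicate; Ki by Cheng-Prusoff.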

[4] = organism: Rattus norvegicus; assay: (§2) Number of binding sites of the receptor was determined
In short: (§3)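 Saturation binding of [3H]-7-aminoketanserin to rat frontal cortex (M+L+P) fraction (three experiments) or solubilized preparation (two experiments), each in triplicate. Specific binding is total minus binding with a 1000-fold methysergide excess. Bmax and KD taken from computer-fitted Scatchard plots.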

[5] = molecular target: T1, Serotonin 1 (5-HT1) receptor (Rattus norvegicus, UniProt P28564+P30940+P19327+P28565); assay: Compound was evaluated for binding activity against [3H]-5-HT as radioligand for serotonin S1 receptor; type: protein assay
In short: (§4)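 Filtration binding technique applied to rat or guinea pig brain tissue. Tissues, buffers, radioligands and incubation conditions per earlier methods. Ki computed using radioligand KD values from the literature.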

[6] = Binding affinity for detergent solubilized 5-HT-S2 receptor; design: species or system Rattus norvegicus
In short: (§5)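 Rat frontal cortex microsomal fraction solubilized for 12 min at 4 °C in CHAPS/NaCl medium (13.6 mM CHAPS, 2.8 M NaCl, pH 7.2), centrifuged at 180000 g, and supernatant diluted to 1:16 w/v. Incubated 15 min at 30 °C with 2 nM [3H]-7-aminoketanserin (final) and drug. Free ligand removed by charcoal/BSA, supernatant counted. IC50 from two triplicate experiments; Ki by Cheng-Prusoff.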

[7] = molecular target: Serotonin 2 (5-HT2) receptor (Rattus norvegicus, UniProt P30994+P08909+P14842); assay: Evaluated for binding activity against [3H]ketanserin as radioligand for 5-hydroxytryptamine 2 receptor; type: protein assay; in short: as §4
[8] = molecular target: T2, Adrenergic receptor alpha-1 (Rattus norvegicus, UniProt P15823+P23944+P43140); assay: Compound was evaluated for binding activity against [3H]-WB- 4101 as radioligand for alpha-1 adrenergic receptor; type: protein assay; in short: as §4
T2 sequence (P15823 whole entry): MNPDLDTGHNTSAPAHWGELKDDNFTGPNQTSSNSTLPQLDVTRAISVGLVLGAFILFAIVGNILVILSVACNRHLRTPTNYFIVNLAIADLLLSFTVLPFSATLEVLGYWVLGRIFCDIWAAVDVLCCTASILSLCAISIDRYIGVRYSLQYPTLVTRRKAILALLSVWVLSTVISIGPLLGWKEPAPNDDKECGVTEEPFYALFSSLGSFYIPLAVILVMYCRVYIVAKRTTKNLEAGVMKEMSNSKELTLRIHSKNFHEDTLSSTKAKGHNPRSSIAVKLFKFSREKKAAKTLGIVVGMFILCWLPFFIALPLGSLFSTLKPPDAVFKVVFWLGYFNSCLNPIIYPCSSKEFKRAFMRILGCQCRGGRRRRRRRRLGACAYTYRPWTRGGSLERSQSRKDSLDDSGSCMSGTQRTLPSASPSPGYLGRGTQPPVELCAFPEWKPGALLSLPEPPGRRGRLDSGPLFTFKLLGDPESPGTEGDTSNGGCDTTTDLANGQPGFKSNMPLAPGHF
T2 sequence (P23944 whole entry): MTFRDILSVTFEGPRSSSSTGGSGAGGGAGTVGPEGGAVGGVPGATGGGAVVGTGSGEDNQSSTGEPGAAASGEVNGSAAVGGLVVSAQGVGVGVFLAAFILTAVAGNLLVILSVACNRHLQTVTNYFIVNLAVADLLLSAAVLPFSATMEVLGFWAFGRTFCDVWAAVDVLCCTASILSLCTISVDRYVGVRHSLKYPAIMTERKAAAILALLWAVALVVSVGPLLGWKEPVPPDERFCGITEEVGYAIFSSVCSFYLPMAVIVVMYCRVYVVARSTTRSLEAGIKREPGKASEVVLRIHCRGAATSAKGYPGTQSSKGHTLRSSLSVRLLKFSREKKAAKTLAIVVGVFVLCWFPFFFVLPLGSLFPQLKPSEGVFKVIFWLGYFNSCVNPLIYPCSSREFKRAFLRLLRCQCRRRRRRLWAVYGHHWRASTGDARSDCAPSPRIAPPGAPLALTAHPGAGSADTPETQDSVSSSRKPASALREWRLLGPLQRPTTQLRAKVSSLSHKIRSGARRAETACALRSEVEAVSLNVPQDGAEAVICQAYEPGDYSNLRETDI
T2 sequence (P43140 whole entry): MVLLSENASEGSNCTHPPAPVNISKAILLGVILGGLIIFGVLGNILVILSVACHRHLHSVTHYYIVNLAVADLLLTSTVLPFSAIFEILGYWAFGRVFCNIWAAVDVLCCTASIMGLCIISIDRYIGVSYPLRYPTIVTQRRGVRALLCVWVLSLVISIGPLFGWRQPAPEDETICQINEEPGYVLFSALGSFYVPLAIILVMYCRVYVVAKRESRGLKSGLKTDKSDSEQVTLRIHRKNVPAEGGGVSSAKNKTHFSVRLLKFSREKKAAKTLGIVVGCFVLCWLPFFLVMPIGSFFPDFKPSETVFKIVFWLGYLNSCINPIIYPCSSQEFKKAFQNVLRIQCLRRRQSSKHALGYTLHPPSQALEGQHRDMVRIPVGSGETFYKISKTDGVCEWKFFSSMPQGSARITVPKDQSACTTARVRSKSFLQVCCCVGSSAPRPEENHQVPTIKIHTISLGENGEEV

[9] = molecular target: Muscarinic acetylcholine receptor; assay: Compound was evaluated for binding activity against [3H]dexetimide as radioligand for muscarinic-acetylcholine receptor; type: protein assay; in short: as §4
[10] = molecular target: Histamine H1 receptor (Rattus norvegicus, UniProt P31390); assay: Compound was evaluated for binding activity against [3H]pyrilamine as radioligand for Histamine H1 receptor; in short: as §4
[11] = organism: Rattus norvegicus; assay: as §2; in short: as §3; remark: listed apart in the source
[12] = Compound was evaluated at membrane-bound receptor (M+L+P fraction) from rat frontal cortex; type: tissue-based; in short: as §1
[13] = Compound was evaluated at solubilized receptor (CHAPS/salt-solubilized preparation) from rat frontal cortex; type: tissue-based; in short: as §5
[14] = molecular target: D(2) dopamine receptor (Rattus norvegicus, UniProt P61169); assay: Compound was evaluated for binding activity against [3H]haloperidol as radioligand for Dopamine receptor D2; in short: as §4
[15] = Half life time was determined; type: ADME
In short: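 Kinetics of [3H]-7-aminoketanserin at rat frontal cortex receptors, membrane-bound (M+L+P) or CHAPS/salt-solubilized. Association ran for 20 min. Dissociation was started by adding a 1000-fold excess of pipamperone and treated as first-order. Means ± SD of independent triplicate experiments.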

[16] = molecular target: Adrenergic receptor beta (Rattus norvegicus, UniProt P18090+P10608+P26255); assay: Compound was evaluated for binding activity against [3H]dihydroalprenolol as radioligand for beta adrenergic receptor; type: protein assay; in short: as §4
[17] = molecular target: T1, Serotonin 1 (5-HT1) receptor; assay: Compound was evaluated for binding activity against [3H]5-HT as radioligand for serotonin S1 receptor; type: protein assay; in short: as §4
[18] = molecular target: T3, Adrenergic receptor alpha-2 (Rattus norvegicus, UniProt P22086+P19328+P22909); assay: Compound was evaluated for binding activity against [3H]clonidine as radioligand for alpha-2 adrenergic receptor; type: protein assay; in short: as §4
T3 sequence (P22086 whole entry): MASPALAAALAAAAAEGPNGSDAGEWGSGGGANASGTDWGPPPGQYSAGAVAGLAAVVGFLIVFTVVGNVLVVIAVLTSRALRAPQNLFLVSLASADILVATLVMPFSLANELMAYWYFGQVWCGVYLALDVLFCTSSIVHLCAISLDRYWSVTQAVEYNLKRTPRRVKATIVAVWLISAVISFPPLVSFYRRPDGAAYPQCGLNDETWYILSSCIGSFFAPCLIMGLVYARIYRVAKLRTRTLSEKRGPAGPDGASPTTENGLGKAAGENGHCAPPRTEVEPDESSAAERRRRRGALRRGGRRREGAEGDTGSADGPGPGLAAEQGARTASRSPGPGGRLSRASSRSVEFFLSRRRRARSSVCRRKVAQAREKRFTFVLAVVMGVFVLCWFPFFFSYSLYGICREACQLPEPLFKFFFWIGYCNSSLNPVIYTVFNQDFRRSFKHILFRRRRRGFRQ
T3 sequence (P19328 whole entry): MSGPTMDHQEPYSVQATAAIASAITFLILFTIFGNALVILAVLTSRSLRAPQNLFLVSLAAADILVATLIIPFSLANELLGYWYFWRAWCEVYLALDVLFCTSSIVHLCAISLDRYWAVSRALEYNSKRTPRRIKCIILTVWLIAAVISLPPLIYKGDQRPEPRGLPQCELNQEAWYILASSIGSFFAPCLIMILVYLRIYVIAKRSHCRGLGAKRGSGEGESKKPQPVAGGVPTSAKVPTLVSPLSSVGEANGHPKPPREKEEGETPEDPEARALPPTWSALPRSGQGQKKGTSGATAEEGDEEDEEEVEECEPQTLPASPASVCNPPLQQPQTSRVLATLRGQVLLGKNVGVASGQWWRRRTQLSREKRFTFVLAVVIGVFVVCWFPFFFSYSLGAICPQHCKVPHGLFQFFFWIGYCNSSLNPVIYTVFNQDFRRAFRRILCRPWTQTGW
T3 sequence (P22909 whole entry): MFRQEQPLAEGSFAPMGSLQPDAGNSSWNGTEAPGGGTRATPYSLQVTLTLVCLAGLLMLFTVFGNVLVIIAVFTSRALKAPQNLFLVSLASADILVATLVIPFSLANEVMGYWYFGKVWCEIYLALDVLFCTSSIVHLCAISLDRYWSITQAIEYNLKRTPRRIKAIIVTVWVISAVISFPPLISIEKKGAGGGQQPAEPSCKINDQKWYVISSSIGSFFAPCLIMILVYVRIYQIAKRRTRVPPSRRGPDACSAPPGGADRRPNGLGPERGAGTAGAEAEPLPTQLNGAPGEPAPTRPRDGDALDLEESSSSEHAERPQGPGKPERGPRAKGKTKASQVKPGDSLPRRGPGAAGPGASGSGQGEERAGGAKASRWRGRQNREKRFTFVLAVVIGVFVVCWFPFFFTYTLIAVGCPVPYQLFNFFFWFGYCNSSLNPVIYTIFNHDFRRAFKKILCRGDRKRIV

Chain of D(2) dopamine receptor (P61169 whole entry): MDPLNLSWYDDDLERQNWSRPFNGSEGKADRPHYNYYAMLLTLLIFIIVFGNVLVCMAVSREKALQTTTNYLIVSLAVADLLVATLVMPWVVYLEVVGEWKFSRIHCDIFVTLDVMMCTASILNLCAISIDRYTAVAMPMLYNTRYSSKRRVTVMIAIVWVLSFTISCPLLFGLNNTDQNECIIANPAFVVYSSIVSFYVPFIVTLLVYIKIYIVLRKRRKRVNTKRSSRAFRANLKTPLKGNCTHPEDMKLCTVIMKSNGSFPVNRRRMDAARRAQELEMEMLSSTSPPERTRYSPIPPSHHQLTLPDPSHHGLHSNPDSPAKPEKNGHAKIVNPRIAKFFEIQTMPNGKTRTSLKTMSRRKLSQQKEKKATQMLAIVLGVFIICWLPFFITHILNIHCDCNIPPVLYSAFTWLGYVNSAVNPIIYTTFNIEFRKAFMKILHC
Chain of Histamine H1 receptor (P31390 whole entry): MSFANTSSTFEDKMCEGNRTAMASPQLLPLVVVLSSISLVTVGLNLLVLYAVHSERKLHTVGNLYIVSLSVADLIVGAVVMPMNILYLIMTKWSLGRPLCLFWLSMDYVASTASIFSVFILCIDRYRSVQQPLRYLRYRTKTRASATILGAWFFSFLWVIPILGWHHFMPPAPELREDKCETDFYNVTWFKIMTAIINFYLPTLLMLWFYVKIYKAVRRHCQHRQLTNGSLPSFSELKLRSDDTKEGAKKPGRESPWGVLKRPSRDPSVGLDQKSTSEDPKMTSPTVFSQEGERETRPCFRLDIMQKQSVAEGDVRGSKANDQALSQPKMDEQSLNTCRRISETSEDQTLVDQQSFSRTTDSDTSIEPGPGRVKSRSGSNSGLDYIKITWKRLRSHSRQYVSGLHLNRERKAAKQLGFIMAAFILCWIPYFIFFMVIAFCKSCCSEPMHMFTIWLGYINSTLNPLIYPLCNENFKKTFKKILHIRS

COc1cccc(OC)c1OCCNCC1COc2ccccc2O1 (stereo unspecified)
Ki [1]: 697 nM
IC50 [1]: 2690 nM
Ki [2]: 3880 nM
IC50 [2]: 7760 nM

Nc1ccc2c(=O)n(CCN3CCC(C(=O)c4ccc(F)cc4)CC3)c(=O)[nH]c2c1
Kd [3]: 0.35 nM
Bmax [4]: 4.18 fmol/mg
-Log IC50 [5]: 5.25
Kd [6]: 2.03 nM
-Log IC50 [7]: 9.25
Ki [7]: 0.17 nM
-Log IC50 [8]: 7.82
Ki [8]: 5.49 nM
-Log IC50 [9]: < 6
IC50 [10]: 2.24 nM
Ki [10]: 1.22 nM
Bmax [11]: 37 fmol/mg
-Log IC50 [12]: 8.86
Ki [12]: 0.36 nM
-Log IC50 [13]: 8.35
Ki [13]: 2.23 nM
IC50 [14]: 417 nM
Ki [14]: 164 nM
T1/2 [15]: 12.4 min
half-life [15]: 7.8 min
-Log IC50 [16]: < 6
Ki [17]: 4416 nM
-Log IC50 [18]: < 6

CN(C)CCc1c[nH]c2ccc(O)cc12 [BUFOTENINE]
Ki [1]: 341 nM
IC50 [1]: 1320 nM
Ki [2]: 6300 nM
IC50 [2]: 12600 nM

O=c1[nH]c2ccccc2n1CCCN1CCC(n2c(=O)[nH]c3cc(Cl)ccc32)CC1 [DOMPERIDONE]
Ki [1]: 152 nM
IC50 [1]: 589 nM
Ki [2]: 998 nM
IC50 [2]: 2000 nM

O=C(c1ccc(F)cc1)C1CCN(CCn2c(=O)[nH]c3ccccc3c2=O)CC1 [KETANSERIN]
Ki [1]: 0.68 nM
IC50 [1]: 2.63 nM
Ki [2]: 3.97 nM
IC50 [2]: 7.94 nM

CN1CCN2c3ccccc3Cc3ccccc3C2C1 (stereo unspecified) [MIANSERIN]
Ki [1]: 3.04 nM
IC50 [1]: 11.7 nM
Ki [2]: 13.5 nM
IC50 [2]: 26.9 nM

NC(=O)C1(N2CCCCC2)CCN(CCCC(=O)c2ccc(F)cc2)CC1 [PIPAMPERONE]
Ki [1]: 1.39 nM
IC50 [1]: 5.37 nM
Ki [2]: 9.53 nM
IC50 [2]: 19.1 nM

Cc1nc2ccccn2c(=O)c1CCN1CCC(C(=O)c2ccc(F)cc2)CC1 [PIRENPERONE]
Ki [1]: 0.47 nM
IC50 [1]: 1.82 nM
Ki [2]: 3.54 nM
IC50 [2]: 7.08 nM

COc1cc2nc(N3CCN(C(=O)c4ccco4)CC3)nc(N)c2cc1OC [PRAZOSIN]
Ki [1]: 11600 nM
IC50 [1]: 44700 nM
Ki [2]: 19900 nM
IC50 [2]: 39800 nM

COc1ccc(CN(CCN(C)C)c2ccccn2)cc1 [PYRILAMINE]
Ki [1]: 1030 nM
IC50 [1]: 3980 nM
Ki [2]: 9980 nM
IC50 [2]: 20000 nM

Cc1nc2sccn2c(=O)c1CCN1CCC(=C(c2ccc(F)cc2)c2ccc(F)cc2)CC1 [RITANSERIN]
Ki [1]: 0.9 nM
IC50 [1]: 3.47 nM
Ki [2]: 7.06 nM
IC50 [2]: 14.1 nM

NCCc1c[nH]c2ccc(O)cc12 [SEROTONIN]
Ki [1]: 919 nM
IC50 [1]: 3550 nM
Ki [2]: 14100 nM
IC50 [2]: 28200 nM

(-)-BUTACLAMOL
-Log IC50 [1]: 4.9
Ki [1]: 3260 nM
-Log IC50 [2]: 4.56
Ki [2]: 13800 nM
